Only some compounds are listed: those with a hit (about 2.5% of all), similar ones and a draw of the others.
dFosB act-1 = mouse delta FosB homodimer activation | actives 0.99% (n = 340,000) | P13346 | activation, % at 25 µM | purified delta FosB, TAMRA-CDK5 oligo fluorescence polarization; percent of positive-control signal above neutral wells;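 active = mean activation above about 17%, with every replicate also reaching it, limit read from the data, passing the limit was not always enough; inconclusive = only one of the two conditions met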
Target sequence (P13346 whole entry, looked up): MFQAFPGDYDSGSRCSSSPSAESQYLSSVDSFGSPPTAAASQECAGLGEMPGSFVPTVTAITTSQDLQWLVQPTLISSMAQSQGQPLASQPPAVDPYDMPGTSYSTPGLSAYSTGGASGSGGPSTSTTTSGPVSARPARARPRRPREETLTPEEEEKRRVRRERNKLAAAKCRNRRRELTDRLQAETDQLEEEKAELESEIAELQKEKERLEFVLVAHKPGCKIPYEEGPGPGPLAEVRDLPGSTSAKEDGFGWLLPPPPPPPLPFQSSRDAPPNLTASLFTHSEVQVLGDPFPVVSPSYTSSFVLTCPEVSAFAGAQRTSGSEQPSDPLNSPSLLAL
HTR2A ag = mouse HTR2A agonism via beta-arrestin recruitment; P35363; CHO-K1 mHTR2A beta-arrestin complementation, luminescence; percent of 30 µM serotonin response; activation, % at 7.6 µM; actives 0.66% (n = 360,000); AID 624169;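 active = activation above a run cutoff, the mean activation of all tested compounds plus 3 SD, cut at about 14% in these data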;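 also: 0% = plate median of compound wells and 100% = 30 µM serotonin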
VIM-2 inhibitor = blocks Pseudomonas aeruginosa VIM-2 metallo-beta-lactamase; purified VIM-2, nitrocefin hydrolysis, epi-absorbance fluorescence; inhibition, % at 5.6 µM; actives 0.89% (n = 290,000); AID 1527;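 active = inhibition above the mean of all tested compounds plus 3 SD, cutoff set per screening run, cut at about 7.5% in these data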;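 also: red hydrolysis product quenches plate fluorescence so inhibitors raise well fluorescence; 0% = enzyme with DMSO and 100% = DMSO without enzyme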
IMP-1 inh-1 = blocks Pseudomonas aeruginosa IMP-1 metallo-beta-lactamase; AID 1556; inhibition, % at 5.6 µM; actives 0.45% (n = 290,000); purified IMP-1, nitrocefin hydrolysis, epi-absorbance fluorescence;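 active = inhibition above the mean plus 3 SD of all compounds in the same screening run, cut at about 4.5% in these data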;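 also: 0% = IMP-1 with DMSO and 100% = DMSO wells lacking enzyme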
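System – purified recombinant IMP-1 beta-lactamase · Input – IMP-1 dispensed at 0.2 nM · Timing – 15 min preincubation plus 25 min reaction at 25 °C · Signal – Epi-absorbance fluorescence, 480 nm excitation, 530 nm emission · Measure – percent IMP-1 inhibition derived from blank-referenced optical density · Controls – Enzyme-plus-DMSO low control, enzyme-free DMSO high control · Replication – singlicate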
IMP-1 inh-2 = selectivity counter-screen for VIM-2 inhibitors: IMP-1 metallo-beta-lactamase inhibitors; shares compounds with VIM-2 inhibitor; purified IMP-1, nitrocefin hydrolysis, epi-absorbance fluorescence; inhibition, % at 5.6 µM; 1,300 tested, under 10 active; call rule not given here;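 also: 0% = enzyme with vehicle and 100% = vehicle without enzyme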
VIM-2 FRET inh = VIM-2 FRET inhibition, artifact counter-screen. shares compounds with VIM-2 inhibitor. purified VIM-2, CCF2 FRET substrate hydrolysis. inhibition, % at 5.6 µM. actives 23% (n = 1,300). AID 1857;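 active = inhibition above the mean of all tested compounds plus 3 SD, cut at about 19% in these data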;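 also: 0% = VIM-2 plus DMSO and 100% = no enzyme wells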
TEM-1 counter = blocks E. coli TEM-1 beta-lactamase in VIM-2 selectivity screen. Purified TEM-1, nitrocefin hydrolysis, epi-absorbance fluorescence. shares compounds with VIM-2 inhibitor. AID 1866. inhibition, % at 5.6 µM. actives 3% (n = 1,300);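 active = inhibition above that campaign's mean inhibition plus 3 SD, cut at about 0.46% in these data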;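 also: 0% = TEM-1 with DMSO and 100% = TEM-1 with 100 µM potassium clavulanate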
VIM-2 confirm 2 = confirmation of P. aeruginosa VIM-2 metallo-beta-lactamase inhibitors. shares compounds with VIM-2 inhibitor. purified VIM-2, nitrocefin hydrolysis, epi-absorbance. inhibition, % at 5.6 µM. actives 96% (n = 1,300);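 active = inhibition of the VIM-2 beta-lactamase enzyme above about 11% from the earlier first-round screen, limit read from the data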;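 also: 0% = VIM-2 with DMSO and 100% = buffer wells without enzyme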
dFosB act-2 = delta FosB (mouse) homodimer activation; purified delta FosB, TAMRA-CDK5 oligo fluorescence polarization; normalised: neutral wells 0, positive control 100; 2,400 tested, under 10 active; activation, % at 24.9 µM; shares compounds with dFosB act-1;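 active = highest replicate activation at or above 34% and every replicate reaching that threshold; inconclusive = meets only one of the two criteria; inactive = meets neither criterion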;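 also: higher polarization means more probe DNA bound by delta FosB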
MOR ag counter = counter-screen for mouse HTR2A agonists: human mu opioid receptor agonists; shares compounds with HTR2A ag; U2OS OPRM1 beta-arrestin PathHunter, luminescence; DMSO 0%, DAMGO 9.3 µM 100%; activation, % at 9.3 µM; actives 5.3% (n = 2,300);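 active = mean activation above the mean of DMSO-only wells plus 3 SD, cut at about 0.5% in these data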
HTR2A ag conf = confirmation of mouse HTR2A serotonin receptor agonists. CHO-K1 PathHunter beta-arrestin recruitment, luminescence; DMSO 0%, 30 µM serotonin 100%. actives 19% (n = 2,300). shares compounds with HTR2A ag. AID 624381. activation, % at 7.6 µM;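 active = mean activation across triplicates above the hit threshold derived in the original primary screen, cut at about 15% in these data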
* marks the source's active call; other numbers are inactive results; ? = inconclusive; . = not tested or not shown.

SMILES	dFosB act-1	HTR2A ag	VIM-2 inhibitor	IMP-1 inh-1	IMP-1 inh-2	VIM-2 FRET inh	TEM-1 counter	VIM-2 confirm 2	others
CC(C)C[C@H]1CNC(=S)N1C[C@H]1CCCN1C[C@H](CC(C)C)N1C[C@H](Cc2ccc(O)cc2)N(CC2CCCCCC2)C1=S	.	1	.	.	.	.	.	.
CCCN(Cc1nnc(-c2ccccc2Cl)o1)C(=O)c1oc2ccccc2c1C	-2	-6	.	.	.	.	.	.
O=C(O)C1Sc2[nH]c(=O)sc2C2c3cc(Cl)ccc3OC(=O)C12 (stereo not drawn)	5	3	14*	-2	-1	41*	-8	29*
CN(Cc1c(C(=O)N/N=C/c2ccccc2O)nnn1-c1nonc1N)C1CCCCC1	.	-1	.	.	.	.	.	.
CC(Oc1ccc2c3c(c(=O)oc2c1)CCCC3)C(=O)NC1CC(C)(C)NC(C)(C)C1 (stereo not drawn)	-6	-2	15*	-2	-3	1	-6	20*
COc1ccc(OC)c(C2=Nn3c(nnc3-c3cc(OC)c(OC)c(OC)c3)SC2)c1	-18	15*	13*	-4	-3	3	-6	26*	MOR ag counter=0;HTR2A ag conf=7
CCCCN(CC)CCCNC(=O)c1cc2c(-c3ccc(OC)c(OC)c3)nn(C)c2s1	37*	-6	13*	-4	-3	1	-5	24*
CCn1cc(S(=O)(=O)NCc2ccc(OC)cc2)cn1	-2	1	-1	-2	.	.	.	.
CC(=O)Nc1nc2cc3c(cc2s1)OCCO3	3	1	0	1	.	.	.	.
COc1ccc2cc(C#N)c(SCC(=O)N3CCCC3)nc2c1	-28	5	-3	-1	.	.	.	.
CCOc1cccc(-c2nn(-c3ccccc3)cc2/C=C(/C#N)C(=O)NCCCn2ccnc2)c1	-20	-6	-4	-1	.	.	.	.
CC(C)Cc1ccc(CN2CCCC(NC(=O)CCN3CCCO3)C2)cc1 (stereo not drawn)	-6	-5	-3	-1	.	.	.	.
c1ccc(CNc2nc(-c3ccccn3)nc3ccccc23)cc1	3	-9	19*	0	-3	-56	-4	26*
CN(C)CCCN1C(=O)c2cccc3c(Br)ccc(c23)C1=O	32*	0	12*	-1	-2	0	-6	18*	dFosB act-2=3
Cc1cc([N+](=O)[O-])c(C)cc1-c1ccc(/C=N/NC(=O)Cn2nnnc2N)o1	33*	-2	33*	-4	-3	-11	-3	42*	dFosB act-2=6
O=C(NC1CC1)c1ccc2c(Cl)c3c(nc2c1)CCCC3	-33	6	1	-2	.	.	.	.
Cc1ccc2nc3c(c(Nc4ccc5c(c4)OCCO5)c2c1)CCC3	30*	-4	16*	-3	-4	-2	-7	30*	dFosB act-2=2
O=C(NCCCN1CCOCC1)c1nn2c(C(F)(F)F)cc(-c3ccco3)nc2c1Cl	-1	-4	12*	-1	-2	-1	-5	18*
O=C(/C=C/c1ccccc1)Nc1ccc2c(c1)C(=O)NC2=O	7	-4	-2	-2	.	.	.	.
CC1CCCN(c2c3c(nc4ccccc24)CCCC3)C1 (stereo not drawn)	7	1	13*	0	-3	2	-5	21*
O=C(COc1ccc2c(-c3ccccc3)cc(=O)oc2c1)Nc1cccnc1	6	-1	-1	-2	.	.	.	.
Cc1ccc(Nc2nc(N)nc(CSCCO)n2)cc1	-10	0	-1	1	.	.	.	.
